C8 TRAIL sens: caspase-8 TRAIL sensitization. NB7+C8 cells + TRAIL, ATPlite viability luminescence. inhibition (viability loss, TRAIL sensitization), % at 10 µM. 360,000 compounds, 1% hits;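 active = compounds causing at least 50% loss of cell viability in the single-dose screen, relative to plate controls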
FLuc stim CS: affects firefly luciferase, flagging false hits in luciferase stimulation screens; AID 1027; activation factor at 10 µM; ATPlite luciferase biochemical, luminescence, 10 min; 0 = ATP-free wells, 1 = DMSO control; 200,000 tested, under 10 active;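 active = luciferase activation factor, scaled between plate controls, of at least 2 with compound at 10 µM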
Target sequence (P08659 whole entry, looked up): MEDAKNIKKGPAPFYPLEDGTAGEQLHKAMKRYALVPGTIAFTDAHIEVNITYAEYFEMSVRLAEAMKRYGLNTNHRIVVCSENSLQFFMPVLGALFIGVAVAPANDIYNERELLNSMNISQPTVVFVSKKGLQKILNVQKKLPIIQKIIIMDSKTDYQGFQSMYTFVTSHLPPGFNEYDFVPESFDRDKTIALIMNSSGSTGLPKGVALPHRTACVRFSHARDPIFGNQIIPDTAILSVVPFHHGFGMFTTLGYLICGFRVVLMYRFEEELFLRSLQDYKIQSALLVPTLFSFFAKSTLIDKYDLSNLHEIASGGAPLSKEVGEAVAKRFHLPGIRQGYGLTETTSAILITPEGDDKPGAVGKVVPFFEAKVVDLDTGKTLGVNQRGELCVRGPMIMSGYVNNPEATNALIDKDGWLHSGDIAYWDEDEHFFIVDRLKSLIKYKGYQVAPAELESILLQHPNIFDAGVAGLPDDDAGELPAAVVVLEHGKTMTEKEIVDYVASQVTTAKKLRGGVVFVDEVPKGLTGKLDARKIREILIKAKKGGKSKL
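System: Luciferase/luciferin detection reagent, cell-free biochemical luciferase assay | Medium: PBS buffer for ATP | Dosing: Test compounds dosed from 2 mM stocks in 100% DMSO | Timing: 10 min at ambient temperature | Signal: Luminescence measurement of luciferase light output | Evaluation: Luciferase activation, seen as luminescence increase over controls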
FLuc inhib CS: Photinus pyralis luciferase inhibition counter-screen. P08659. ATPLite firefly luciferase biochemical luminescence, 10 min. inhibition, % at 10 µM. 200,000 compounds, 1.5% hits. AID 1006;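 active = inhibition above about 50% when tested at 10 µM, limit read from the data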
PPC-1+TRAIL kill: compounds killing PPC-1 cancer cells with TRAIL present (potentiator screen, no TRAIL-free arm); 220,000 compounds, 0.41% hits; cell killing (% activity), % at 4 µM or 5 µM; AID 1443; PPC-1 cells + TRAIL, ATPLite viability luminescence;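 active = cell killing above 50% in the first pass at 4 µM, then a duplicate retest at 5 µM averaging 50% or more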;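 note: plate controls were cells with TRAIL plus DMSO for no effect and medium-only wells lacking cells for full effect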
Active calls of the source: *; x = not tested or not shown. The list is not random: actives were taken first. Their share in the collection is about 1.5%.

SMILES | C8 TRAIL sens | FLuc stim CS | FLuc inhib CS | PPC-1+TRAIL kill
O=C(NCCC1CCCCN1S(=O)(=O)c1ccccc1)C(=O)Nc1ccc(F)cc1F (configuration not stated) | 16 | x | x | x
COc1ccc(NC(=O)Nc2cccnc2)cc1 | 30 | 0.4 | 58* | 23
CC(C)(C)N(Cc1ccccc1)C(=O)COC(=O)c1ccccc1SCC(=O)N1CCCC1 | 8 | x | x | x
CN(C)C(=O)COC(=O)c1cccc(CN2C(=O)c3ccccc3C2=O)c1 | -12 | 1 | -4 | 4
CCCc1cc(=O)[nH]c(SCc2cc(C(=O)OC)c(C)o2)n1 | -10 | 1.1 | -6 | 14
COc1ccc2cc(-c3cccnc3)ncc2c1 | 32 | x | x | x
Fc1c(F)c(F)c(CSc2nc3ccccc3[nH]2)c(F)c1F | 10 | 1 | -4 | 2
Cn1cc(-c2nnc(-c3ccccc3)o2)c2ccccc21 | 40 | 0.4 | 59* | 47
S=C(N/N=C/c1ccc2ncccc2c1)Nc1ccccc1 | 2 | 0.5 | 55* | 9
O=C(Nc1cccc(-c2ccc(N3CCCCC3)nn2)c1)C(F)(F)F | 89* | x | x | x
COC(=O)C(Cc1ccccc1)NC(=O)c1ccc(NS(=O)(=O)c2ccc3[nH]c(=O)[nH]c3c2)cc1 (configuration not stated) | -11 | x | x | x
CC(C)C(=O)N1CCN(c2ccc(NC(=O)c3ccc([N+](=O)[O-])o3)cc2Cl)CC1 | 67* | 1 | -4 | 37
O=C(O)c1ccc(NC(=S)Nc2ccccc2)cc1 | -8 | 1.1 | -6 | 26
C[C@H]1CNC(=O)c2c(C(=O)N3CCN(C(=O)OC(C)(C)C)CC3)ncn21 | 3 | x | x | x
CCOc1cc(C(=O)O/N=C(\N)c2ccccn2)cc(OCC)c1OCC | 61* | x | x | x
COc1ccc(OC(=O)c2cc3ccccc3o2)cc1 | 8 | 0.4 | 57* | 28
COc1cc2c(cc1NC(=O)c1cccc([N+](=O)[O-])c1)oc1ccccc12 | 50* | 1 | 3 | 18
Cc1nc(-c2cccc(NC(=O)c3ccc(-n4nccc4C)cc3)c2)cs1 | 60* | x | x | x
O=C(Nc1nc(=O)[nH]s1)c1ccccc1 | -3 | 1 | 0 | 10
CCOC(=O)C[C@H]1c2ccccc2S(=O)(=O)N1Cc1cccc(C(F)(F)F)c1 | -29 | x | x | x
CC(C)(CNC(=O)C1c2ccccc2-c2ccccc21)N1CCOCC1 | 10 | x | x | x
Cc1noc(C)c1S(=O)(=O)N(C)C[C@@H]1OCc2cnnn2CCCC(=O)N([C@H](C)CO)C[C@@H]1C | 10 | x | x | x
O=C(CN1CCc2ccccc21)NN1CC(=O)N(c2ccc(Cl)cc2)CC1=O | -20 | x | x | 11
CCOc1c(Nc2ccc(C(C)C)cc2)c(=O)c1=O | -13 | x | x | 13
CCOc1ccccc1NC(=O)c1csc(C)c1C | 42 | x | x | x
SMILES | C8 TRAIL sens | FLuc stim CS | FLuc inhib CS | PPC-1+TRAIL kill
C/C(=N\NC(=O)c1ccc(Cl)cc1)c1ccccn1 | 51* | x | x | x
CC(=O)c1ccc(NC(=O)Nc2ccc3c(c2)nc(C)n3C)cc1 | 4 | 0.9 | 8 | -1
CCOc1cc(/C=N\NC(=O)c2ccc(NC(=O)C(C)(C)C)cc2)ccc1OC(=O)c1cccc(C)c1 | 59* | 1.1 | -12 | 13
CCn1c(C)cc(/C=C2/SC(=S)N(CC(=O)O)C2=O)c1C | 28 | 0.2 | 80* | 23
O=C(O)COc1ccccc1/C=N/NC(=O)CN1CCN(Cc2ccc(Cl)cc2)CC1 | 13 | x | x | -28
Cc1ccc(C(=O)C2CCNCC2)cc1 | -4 | 1 | -2 | 15
CCN(CC)c1ccc(/C=N/NC(=O)c2ccccn2)cc1 | 65* | x | x | 20
COC(=O)C12OCC34C(CC5C(C)=C(O)C(=O)CC5(C)C3C(O)C1O)OC(=O)C(OC(=O)C=C(C)C)C24 (configuration not stated) | 65* | x | x | x
O=C(Nc1ccc(CN2CCOCC2)cc1)c1cc2ccccc2o1 | 43 | 0.4 | 60* | 28
C/C(=N\NC(=O)c1cc2ccccc2cc1O)c1ccc(C)o1 | 34 | x | x | x
COc1ccc(C)c2sc(N(CCN(C)C)C(=O)/C=C/c3cccs3)nc12 | -2 | x | x | x
CCC1C(c2ccccc2)=CCC(C(=O)O)C1C (configuration not stated) | -18 | x | x | x
CCNc1ncnc2c1cnn2C | -3 | 1 | -3 | 14
CC(=O)CSc1ccc(-c2nc3ccccc3[nH]2)cn1 | 75* | x | x | x
Nc1nc2nccc(-c3ccc(Cl)cc3)n2n1 | 29 | 0.5 | 51* | 16
CN(C)C=Nc1ccc2nc3c(cc2c1)[nH]c1ccccc13 | 76* | x | x | x
O=C(Nc1ccncc1)c1ccc(-c2ccccc2)cc1 | 51* | 0.7 | 26 | 4
CCOC(=O)c1c(C)[nH]c(C(=O)N2CCC(C(=O)OCC)CC2)c1C | -7 | x | x | x
CCOc1cc(/C=C/c2cc(C(=O)O)c3ccccc3n2)ccc1OC | 58* | 0.1 | 86* | 28
COc1ccccc1N(C)S(=O)(=O)c1ccc(C(=O)OCC(=O)NCc2cccs2)cc1 | -2 | x | x | 1

High-throughput results: PubChem BioAssay, Sanford-Burnham Center for Chemical Genomics
